Experimental data reported in ChEMBL document CHEMBL1137677, “Synthesis, pharmacological screening, quantum chemical and in vitro permeability studies of N-Mannich bases of benzimidazoles through bovine cornea” (Eur J Med Chem, 2009).

Key:
Rattus norvegicus [1] = assay: Antiinflammatory activity in Wistar albino rat assessed as reduction in formalin-induced paw edema volume at 50 mg/kg, po administered 30 mins prior to formalin challenge measured after 30 mins by plethysmography; format: functional; design: scale not given: the % may be the effect or the level left
Summary of the method: (§1)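 Standard-drug arm, given orally to Wistar albino rats 30 min before subplantar formalin (0.1 mL of 1% w/v). Paw volumes were measured by plethysmography at 30, 60, 90 and 120 min post-formalin and expressed as % reduction of edema.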

Rattus norvegicus [2] = assay: Antiinflammatory activity in Wistar albino rat assessed as reduction in formalin-induced paw edema volume at 50 mg/kg, po administered 30 mins prior to formalin challenge measured after 60 mins by plethysmography; format: functional; design: scale not given: the % may be the effect or the level left; summary of the method: as §1
Rattus norvegicus [3] = assay: Antiinflammatory activity in Wistar albino rat assessed as reduction in formalin-induced paw edema volume at 50 mg/kg, po administered 30 mins prior to formalin challenge measured after 90 mins by plethysmography; format: functional; design: scale not given: the % may be the effect or the level left; summary of the method: as §1
Rattus norvegicus [4] = assay: Antiinflammatory activity in Wistar albino rat assessed as reduction in formalin-induced paw edema volume at 50 mg/kg, po administered 30 mins prior to formalin challenge measured after 120 mins by plethysmography; format: functional; design: scale not given: the % may be the effect or the level left; summary of the method: as §1
[5] = Apparent permeability across bovine cornea assessed as lag time of permeation by UV-visible spectrophotometer; format: ADME, tissue-based, Bos taurus; details: cattle
Summary of the method: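 Fresh bovine cornea, taken within 1 h of sacrifice with lens and iris removed, was mounted in a side-by-side perfusion cell. Donor held 7 mL of drug in 0.01 M methanolic phosphate buffer, pH 7. Receptor was sampled 1 mL every 15 min for 3 h and replaced with buffer pre-equilibrated at 37 °C. Drug was quantified by UV-vis absorbance. Lag time is the time to reach a steady concentration gradient across the membrane.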

[6] = Acute toxicity in po dosed Wistar albino mouse assessed as mortality after 24 hrs by Karber's arithmetical method; format: organism-based; details: in vivo
Summary of the method: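 Wistar albino mice of either sex, six per group; compounds given orally by gavage as suspension in 1% carboxymethyl cellulose at 100, 200, 400, 800 or 1000 mg/kg. Mortality recorded over 24 h; LD50 calculated by Karber's arithmetical method.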

Mus musculus [7] = assay: Analgesic activity in Wistar albino mouse assessed as protection against acetic acid-induced writhing at 20 mg/kg, po administered 30 mins prior to acetic acid challenge measured after 30 mins; format: functional
Summary of the method: (§2)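 Wistar albino mice of either sex were dosed orally by gavage with a suspension in 1% carboxymethyl cellulose, 30 min before the writhing agent (0.6% v/v aqueous acetic acid, 1 mL/100 g). Writhings were counted over 30 min and expressed as percentage protection. Significance was tested by Student's t-test.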

Mus musculus [8] = assay: Analgesic activity in Wistar albino mouse assessed as protection against acetic acid-induced writhing at 40 mg/kg, po administered 30 mins prior to acetic acid challenge measured after 30 mins; format: functional; summary of the method: as §2
Rattus norvegicus [9] = assay: Antiinflammatory activity in Wistar albino rat assessed as reduction in formalin-induced paw edema volume at 40 mg/kg, po administered 30 mins prior to formalin challenge measured after 30 mins by plethysmography; format: functional; design: scale not given: the % may be the effect or the level left
Summary of the method: (§3)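 Wistar albino rats received the compound orally as a suspension in 1% carboxymethyl cellulose, 30 min before subplantar formalin (0.1 mL of 1% w/v). Paw volume was read by plethysmography at 30, 60, 90 and 120 min after formalin and expressed as % reduction of edema. Significance was tested by Student's t-test.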

Rattus norvegicus [10] = assay: Antiinflammatory activity in Wistar albino rat assessed as reduction in formalin-induced paw edema volume at 40 mg/kg, po administered 30 mins prior to formalin challenge measured after 60 mins by plethysmography; format: functional; design: scale not given: the % may be the effect or the level left; summary of the method: as §3
Rattus norvegicus [11] = assay: Antiinflammatory activity in Wistar albino rat assessed as reduction in formalin-induced paw edema volume at 40 mg/kg, po administered 30 mins prior to formalin challenge measured after 90 mins by plethysmography; format: functional; design: scale not given: the % may be the effect or the level left; summary of the method: as §3
Rattus norvegicus [12] = assay: Antiinflammatory activity in Wistar albino rat assessed as reduction in formalin-induced paw edema volume at 40 mg/kg, po administered 30 mins prior to formalin challenge measured after 120 mins by plethysmography; format: functional; design: scale not given: the % may be the effect or the level left; summary of the method: as §3
Mus musculus [13] = assay: Analgesic activity in Wistar albino mouse assessed as protection against acetic acid-induced writhing at 100 mg/kg, po administered 30 mins prior to acetic acid challenge measured after 30 mins; format: functional; summary of the method: as §2
Mus musculus [14] = assay: Analgesic activity in Wistar albino mouse assessed as protection against acetic acid-induced writhing at 200 mg/kg, po administered 30 mins prior to acetic acid challenge measured after 30 mins; format: functional; summary of the method: as §2
Rattus norvegicus [15] = assay: Antiinflammatory activity in Wistar albino rat assessed as reduction in formalin-induced paw edema volume at 200 mg/kg, po administered 30 mins prior to formalin challenge measured after 30 mins by plethysmography; format: functional; design: scale not given: the % may be the effect or the level left; summary of the method: as §3
Rattus norvegicus [16] = assay: Antiinflammatory activity in Wistar albino rat assessed as reduction in formalin-induced paw edema volume at 200 mg/kg, po administered 30 mins prior to formalin challenge measured after 60 mins by plethysmography; format: functional; design: scale not given: the % may be the effect or the level left; summary of the method: as §3
Rattus norvegicus [17] = assay: Antiinflammatory activity in Wistar albino rat assessed as reduction in formalin-induced paw edema volume at 200 mg/kg, po administered 30 mins prior to formalin challenge measured after 90 mins by plethysmography; format: functional; design: scale not given: the % may be the effect or the level left; summary of the method: as §3
Rattus norvegicus [18] = assay: Antiinflammatory activity in Wistar albino rat assessed as reduction in formalin-induced paw edema volume at 200 mg/kg, po administered 30 mins prior to formalin challenge measured after 120 mins by plethysmography; format: functional; design: scale not given: the % may be the effect or the level left; summary of the method: as §3

SMILES	Tlag [5] [min]	LD50 at 24 h [6] [mg/kg]	Activity (Mus musculus [7]) [%]	Activity (Mus musculus [8]) [%]	Activity (Rattus norvegicus [9]) [%]	Activity (Rattus norvegicus [10]) [%]	Activity (Rattus norvegicus [11]) [%]	Activity (Rattus norvegicus [12]) [%]	Activity (Mus musculus [13]) [%]	other results
O=C(O)Cc1ccccc1Nc1c(Cl)cccc1Cl [DICLOFENAC]	3.36									Activity (Rattus norvegicus [1]): 48%; Activity (Rattus norvegicus [2]): 65%; Activity (Rattus norvegicus [3]): 64%; Activity (Rattus norvegicus [4]): 65%
C(=C\c1nc2ccccc2n1CN1CCOCC1)/c1ccccc1	7.33	200	20.58	27.45	52	59	74	70		
CCN(CC)Cn1cnc2ccccc21	16.79	> 1000							11.35	Activity (Mus musculus [14]): 43.8%; Activity (Rattus norvegicus [15]): 28%; Activity (Rattus norvegicus [16]): 59%; Activity (Rattus norvegicus [17]): 63%; Activity (Rattus norvegicus [18]): 61%
c1ccc2[nH]cnc2c1 [BENZIMIDAZOLE]	18.81									
C(=C\c1nc2ccccc2n1CN1CCCCC1)/c1ccccc1	4.51	180	29.56	43.8	48	56	59	62		
CN(C)Cn1cnc2ccccc21	15.31	> 1000							25.87	Activity (Mus musculus [14]): 31.4%; Activity (Rattus norvegicus [15]): 48%; Activity (Rattus norvegicus [16]): 51%; Activity (Rattus norvegicus [17]): 64%; Activity (Rattus norvegicus [18]): 53%
C(=C\c1nc2ccccc2[nH]1)/c1ccccc1	9.57									
Cc1nc2ccccc2[nH]1	11.68									
CCN(CC)Cn1c(/C=C/c2ccccc2)nc2ccccc21	4.9	175	32.2	47.49	20	50	51	56		
CC(=O)Nc1ccc(O)cc1 [ACETAMINOPHEN]	1.55								47.76	
